The subject of one experiment is SF-268. Description: Cytotoxicity against human SF268 cells by SRB assay. It is filed as functional. The gist of the method:
(§1)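 Tested at the Japanese Foundation for Cancer Research panel of 39 human cancer cell lines. Five concentrations per compound, spanning 10^-10 to 10^-6 M or 10^-8 to 10^-4 M. Growth measured by sulforhodamine B colorimetry. GI50 is the concentration giving 50% growth inhibition relative to control.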

Another experiment relates to U-251. Description: Cytotoxicity against human U251 cells by SRB assay. It is filed as functional. The method, boiled down:
as §1
For orientation: The SRB assay estimates cell density from bound dye.

The subject of the next experiment is MDA-MB-231. In words: Cytotoxicity against human MDA-MB-231 cells by SRB assay. It is filed as functional. The method, boiled down:
as §1

Experiment [1] in a line: Cytotoxicity against human HBC5 cells by SRB assay. It is filed as functional. The gist of the method:
as §1

The subject of a further experiment is MCF7. In words: Cytotoxicity against human MCF7 cells by SRB assay. It is filed as functional. The gist of the method: as §1
Experiment [2] is described as follows: Cytotoxicity against human BSY1 cells by SRB assay. It is filed as functional. As to conditions: BSY-1. The gist of the method: as §1
Experiment [3] can be described thus: Cytotoxicity against human HBC4 cells by SRB assay. It is filed as functional. The gist of the method: as §1
Experiment [4] has as its target T1, Histone deacetylase 1 (Homo sapiens, UniProt Q13547). In words: Ratio of FK228 IC50 to compound IC50 for human HDAC1 expressed in human 293T cells. It is filed as cell-based. The method, boiled down: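 FLAG-tagged human HDAC1 was expressed transiently in 293T cells (pcDNA3-HDAC1), immunoprecipitated with anti-FLAG M2 and eluted with FLAG peptide. Enzyme was incubated with 2 mM stock Ac-KGLGK(Ac)-MCA in 20 mM Tris-HCl pH 8.0, 150 mM NaCl, 10% glycerol, 100 μM DTT, for 30 min at 37 °C. Trypsin then released AMC, read by fluorescence. IC50 is the mean of ≥3 dose-response curves; FK228 reference run alongside.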

The nature of experiment [5]: Selectivity index, ratio of IC50 for mouse HDAC6 to IC50 for human HDAC1. The gist of the method:
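Ratio of HDAC6 IC50 to HDAC1 IC50. Both enzymes were FLAG-immunopurified from transfected 293T cells: human HDAC1 and mouse HDAC6. Each was assayed on Ac-KGLGK(Ac)-MCA with 100 µM DTT at 37 °C for 30 min, developed with trypsin, and AMC read by fluorescence. IC50s are means of ≥3 curves.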

In experiment [6] the target is T2, Protein deacetylase HDAC6 (Mus musculus, UniProt Q9Z2V5).
T2 sequence (Q9Z2V5 whole entry): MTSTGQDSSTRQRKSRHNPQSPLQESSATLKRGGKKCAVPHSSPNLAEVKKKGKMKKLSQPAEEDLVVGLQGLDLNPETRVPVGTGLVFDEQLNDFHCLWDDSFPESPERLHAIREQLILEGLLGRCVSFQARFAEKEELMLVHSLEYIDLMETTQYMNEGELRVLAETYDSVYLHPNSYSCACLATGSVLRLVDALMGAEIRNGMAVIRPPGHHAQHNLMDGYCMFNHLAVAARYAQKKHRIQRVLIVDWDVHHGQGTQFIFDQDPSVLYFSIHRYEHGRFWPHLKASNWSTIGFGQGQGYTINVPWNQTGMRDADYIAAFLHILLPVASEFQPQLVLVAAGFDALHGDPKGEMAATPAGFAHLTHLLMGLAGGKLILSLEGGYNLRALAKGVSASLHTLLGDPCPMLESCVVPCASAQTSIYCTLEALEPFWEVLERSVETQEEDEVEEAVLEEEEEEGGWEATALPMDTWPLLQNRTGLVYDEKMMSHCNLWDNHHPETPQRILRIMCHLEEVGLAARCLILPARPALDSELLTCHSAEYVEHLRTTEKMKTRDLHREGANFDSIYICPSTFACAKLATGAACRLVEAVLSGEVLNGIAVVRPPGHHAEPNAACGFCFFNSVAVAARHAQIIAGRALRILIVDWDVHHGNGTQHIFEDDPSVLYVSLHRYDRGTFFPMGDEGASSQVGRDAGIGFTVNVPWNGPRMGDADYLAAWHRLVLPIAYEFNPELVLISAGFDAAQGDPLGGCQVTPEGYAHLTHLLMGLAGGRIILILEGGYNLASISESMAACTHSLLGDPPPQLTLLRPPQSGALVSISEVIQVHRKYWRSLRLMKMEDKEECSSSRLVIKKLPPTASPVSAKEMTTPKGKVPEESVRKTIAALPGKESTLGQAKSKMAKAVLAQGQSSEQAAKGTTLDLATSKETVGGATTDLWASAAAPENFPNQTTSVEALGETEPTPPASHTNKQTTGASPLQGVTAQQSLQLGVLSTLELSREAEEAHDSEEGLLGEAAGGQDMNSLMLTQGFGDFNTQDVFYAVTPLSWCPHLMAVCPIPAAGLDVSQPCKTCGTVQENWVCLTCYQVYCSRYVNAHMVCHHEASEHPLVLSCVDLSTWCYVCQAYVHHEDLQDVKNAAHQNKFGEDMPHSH
In words: Inhibition of mouse HDAC6 expressed in human 293T cells using Ac-KGLGK(Ac)-MCA as substrate after 30 mins by fluorescence assay. It is filed as cell-based.

The target of experiment [7] is T1, Histone deacetylase 1. In words: Inhibition of human HDAC1 expressed in human 293T cells using Ac-KGLGK(Ac)-MCA as substrate after 30 mins by fluorescence assay.
The next experiment relates to PC-3. Description: Cytotoxicity against human PC3 cells by SRB assay. It is filed as functional. The method, boiled down:
as §1

For a further experiment, the system named is DU-145. Description: Cytotoxicity against human DU145 cells by SRB assay. It is filed as functional. The method, boiled down:
as §1

Experiment [8] can be described thus: Cytotoxicity against human MKN45 cells by SRB assay. The following applies: MKN-45. It is filed as functional. The method, boiled down: as §1
Experiment [9] in a line: Cytotoxicity against human MKN74 cells by SRB assay. It is filed as functional. As to conditions: MKN-74. The method, boiled down: as §1
Experiment [10] in a line: Cytotoxicity against human MKN7 cells by SRB assay. It is filed as functional. As to conditions: MKN-7. The gist of the method: as §1
The nature of experiment [11]: Cytotoxicity against human MKN28 cells by SRB assay. The following applies: MKN-28. It is filed as functional. The method, boiled down:
as §1

Experiment [12] is described as follows: Cytotoxicity against human MKN1 cells by SRB assay. The following applies: MKN-1. It is filed as functional. The gist of the method:
as §1

A further experiment has as its system St-4. In words: Cytotoxicity against human St-4 cells by SRB assay. It is filed as functional. The method, boiled down: as §1
In a further experiment the test system is ACHN. In words: Cytotoxicity against human ACHN cells by SRB assay. It is filed as functional. The gist of the method: as §1
Experiment [13] in a line: Cytotoxicity against human RXF631L cells by SRB assay. It is filed as functional. As to conditions: RXF 631. The method, boiled down: as §1
Another experiment has as its system SK-OV-3. In words: Cytotoxicity against human SKOV3 cells by SRB assay. It is filed as functional. The method, boiled down: as §1
The test system of a further experiment is OVCAR-8. In words: Cytotoxicity against human OVCAR8 cells by SRB assay. It is filed as functional. The method, boiled down:
as §1

The nature of experiment [14]: Cytotoxicity against human OVCAR5 cells by SRB assay. It is filed as functional. As to conditions: OVCAR-5. The gist of the method:
as §1

Experiment [15] can be described thus: Cytotoxicity against human OVCAR4 cells by SRB assay. It is filed as functional. The following applies: OVCAR-4. The gist of the method:
as §1

For a further experiment, the system named is OVCAR-3. Description: Cytotoxicity against human OVCAR3 cells by SRB assay. It is filed as functional. The method, boiled down: as §1
A further experiment relates to LOX IMVI. Description: Cytotoxicity against human LOXIMVI cells by SRB assay. It is filed as functional. The gist of the method:
as §1

The nature of experiment [16]: Cytotoxicity against human DMS273 cells by SRB assay. It is filed as functional. The following applies: DMS-273. The gist of the method: as §1
Experiment [17] is described as follows: Cytotoxicity against human DMS114 cells by SRB assay. It is filed as functional. The following applies: DMS-114. The gist of the method: as §1
Another experiment concerns NCI-H460. In words: Cytotoxicity against human NCI-H460 cells by SRB assay. It is filed as functional. The method, boiled down: as §1
The test system of another experiment is A549. Description: Cytotoxicity against human A549 cells by SRB assay. It is filed as functional. The gist of the method: as §1
Another experiment concerns NCI-H226. In words: Cytotoxicity against human NCI-H226 cells by SRB assay. It is filed as functional. The method, boiled down:
as §1

The next experiment relates to NCI-H522. Description: Cytotoxicity against human NCI-H522 cells by SRB assay. It is filed as functional. The gist of the method:
as §1

In the next experiment the test system is NCI-H23. In words: Cytotoxicity against human NCI-H23 cells by SRB assay. It is filed as functional. The method, boiled down: as §1
For a further experiment, the system named is HCT-116. In words: Cytotoxicity against human HCT116 cells by SRB assay. It is filed as functional. The gist of the method:
as §1

A further experiment deals with HCT-15. Description: Cytotoxicity against human HCT15 cells by SRB assay. It is filed as functional. The method, boiled down:
as §1

For a further experiment, the system named is HT-29. In words: Cytotoxicity against human HT-29 cells by SRB assay. It is filed as functional. The gist of the method: as §1
A further experiment concerns KM12. Description: Cytotoxicity against human KM12 cells by SRB assay. It is filed as functional. The gist of the method: as §1
The nature of experiment [18]: Cytotoxicity against human SNB78 cells by SRB assay. It is filed as functional. As to conditions: SNB-78. The method, boiled down: as §1
The next experiment deals with HCC 2998. Description: Cytotoxicity against human HCC2998 cells by SRB assay. It is filed as functional. The method, boiled down:
as §1

A further experiment concerns SNB-75. Description: Cytotoxicity against human SNB75 cells by SRB assay. It is filed as functional. The method, boiled down: as §1
The test system of the next experiment is SF-295. Description: Cytotoxicity against human SF295 cells by SRB assay. It is filed as functional. The method, boiled down: as §1
The subject of the next experiment is SF-539. Description: Cytotoxicity against human SF539 cells by SRB assay. It is filed as functional. The method, boiled down: as §1

SMILES strings stand for the structures.

T1 sequence (Q13547 whole entry): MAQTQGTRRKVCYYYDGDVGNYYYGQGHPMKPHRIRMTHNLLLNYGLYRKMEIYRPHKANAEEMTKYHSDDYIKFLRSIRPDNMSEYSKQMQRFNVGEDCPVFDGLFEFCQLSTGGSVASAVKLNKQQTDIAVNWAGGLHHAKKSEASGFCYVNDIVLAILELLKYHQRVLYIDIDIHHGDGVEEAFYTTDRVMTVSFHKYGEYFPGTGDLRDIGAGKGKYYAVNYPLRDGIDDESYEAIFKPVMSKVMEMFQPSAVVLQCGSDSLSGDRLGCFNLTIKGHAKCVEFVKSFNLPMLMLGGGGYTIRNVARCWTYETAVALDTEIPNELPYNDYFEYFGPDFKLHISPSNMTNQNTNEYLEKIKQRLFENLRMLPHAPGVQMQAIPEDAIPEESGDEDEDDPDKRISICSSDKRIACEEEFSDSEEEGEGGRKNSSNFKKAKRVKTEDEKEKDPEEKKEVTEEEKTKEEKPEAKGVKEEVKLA

The term GI50 denotes the concentration that inhibits growth by half. As usually defined, the IC50 is the point on the concentration scale where inhibition reaches its midpoint. For `CC[C@H](C)[C@H]1NC(=O)[C@H]2CSSCC/C=C/[C@H](CC(=O)N[C@H](CCSC)C(=O)N2)OC(=O)C[C@@H]1O` [THAILANDEPSIN A], the GI50 stood at 4.1 nM with SF-268; 4.4 nM in the experiment with U-251; 2.6 nM with MDA-MB-231; 2.3 nM in experiment [1]; 2.8 nM in the experiment with MCF7; 5 nM in experiment [2]. In addition, the GI50 in [3] amounted to 3.8 nM; in the experiment with PC-3, 8.3 nM; with DU-145, 3.1 nM; in experiment [8] it was 14 nM; in [9], 2.9 nM; in experiment [10], 10 nM. The GI50 in [11] worked out at 16 nM; in experiment [12] it was 2.5 nM; with St-4 it was 1.1 nM; in the experiment with ACHN, 6.6 nM; in experiment [13], 2.3 nM; in the experiment with SK-OV-3 it was 1.9 nM. For the same compound, the GI50 in the experiment on OVCAR-8 is 0.72 nM; in [14], 1.6 nM; in experiment [15] it was 5 nM; with OVCAR-3, 2.8 nM; in the experiment with LOX IMVI, 2.5 nM; in experiment [16], 2.7 nM. In addition, the 50% growth inhibitory concentration (GI50) in experiment [17] was 3.2 nM; in the experiment on NCI-H460 it was 0.53 nM; in the experiment on A549, 0.85 nM; with NCI-H226, 2.7 nM; with NCI-H522 it was 0.42 nM; in the experiment with NCI-H23, 3.3 nM. For the same compound, the GI50 in the experiment on HCT-116 amounted to 0.51 nM; in the experiment with HCT-15, 100 nM; in the experiment with HT-29, 0.74 nM; in the experiment on KM12, 3.6 nM; in [18], 11 nM; with HCC 2998, 2.6 nM. The GI50 worked out at 1.4 nM in the experiment on SNB-75, 2.3 nM in the experiment with SF-295 and 0.7 nM in the experiment with SF-539. Moreover, the Ratio IC50 is 3 at Histone deacetylase 1 [4] and 992 in experiment [5]. Further, the IC50 is 992 nM in experiment [6] and 1 nM against Histone deacetylase 1 [7].
On to `CCC(C)[C@H]1NC(=O)[C@H]2CSSCC/C=C/[C@H](CC(=O)N[C@H](C)C(=O)N2)OC(=O)C[C@@H]1O` (stereo not given in full), for which, in [5], the Ratio IC50 was found to be 636.
Still for that read-out and setting: then `CC(C)[C@H]1NC(=O)[C@H]2CSSCC/C=C/[C@H](CC(=O)N[C@H](C)C(=O)N2)OC(=O)C[C@@H]1O`, with 485.

Values taken from ChEMBL document CHEMBL3124849, “Total synthesis of burkholdacs A and B and 5,6,20-tri-epi-burkholdac A: HDAC inhibition and antiproliferative activity” (Eur J Med Chem, 2014).
